The record followed here is ChEMBL document CHEMBL3272033, “Physicochemical and pharmacological studies of some 8-substituted decahydroisoquinolines” (J Med Chem, 1976).

The subject of data set [1] is Heart. The data set can be described thus: Antiarrhythmic activity in Hartley guinea pig atria assessed as change in maximum driving rate at 65.0 uM/l after 5 mins. It is filed as functional, Cavia porcellus. The method, boiled down:
(§1)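 Spontaneously beating isolated atria held under initial tension; bath fluid changed every 10 min; stabilised about 1 h. Maximum driving rate found with 1-ms square pulses at 50% above threshold voltage, 10 s every 30 s; the frequency just before failure of following is the MDR. Control is the mean of two determinations. Spontaneous rate recorded by tachograph. Values are % change from control at peak response, generally 5–30 min.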

Data set [2] relates to Mus musculus. The experiment in a line: Antiarrhythmic activity in ip dosed Swiss-Webster albino mouse assessed as prevention of chloroform-induced ventricular fibrillation. It is filed as functional, Heart.
Data set [3] is described as follows: Dissociation constant, pKa of the compound in 0.01 M potassium hydrogen phthalate. It is filed as physicochemical. The method, boiled down: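 pKa by potentiometric titration with 0.01 M potassium hydrogen phthalate in a thermostated vessel, stirred, under nitrogen bubbling, using glass and calomel electrodes. pKa is the mean pH at half-neutralization from four titrations. Endpoints were taken from parallel tangents on either side of the inflection.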

Data set [4] has as its system Heart. The data set can be described thus: Antiarrhythmic activity in Hartley guinea pig atria assessed as change in maximum driving rate at 32.5 uM/l after 5 mins. It is filed as functional, Cavia porcellus. The method, boiled down:
as §1

For data set [5], the species on record is Homo sapiens. The data set can be described thus: Drug absorption in buccal cavity in human at pH 5.50 after 5 mins by UV spectrometry. The note with it: in vivo, other, pH 5.5, 5 min. The format is ADME, organism-based. The method, boiled down: (§2)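 3 mg compound in 25 ml buffer (0.1 M phosphate pH 5.50 or 7.50; tetraborate pH 9.30) swished in the mouth for 5 min, expelled, and combined with a 10 ml water rinse. Made up to 50 ml; aliquot basified to pH 10 and ether-extracted, then back-extracted into 0.1 N HCl. UV absorbance read at λmax against Beer's law plots; the unrecovered fraction is taken as % absorbed. One to three subjects.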

Data set [6] deals with Heart. The data set can be described thus: Antiarrhythmic activity in Hartley guinea pig atria assessed as reversible decrease in maximum driving rate compound treated for 5 mins measured up to 2 hrs post washout. Conditions: Cavia porcellus. The format is functional, tissue-based. The method, boiled down: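 After compound exposure the bath was washed out. Two MDR determinations were made every 15 min for up to 2 h to follow reversibility and recovery toward control. Bath fluid was changed every 10 min.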

The species named for data set [7] is Homo sapiens. The data set can be described thus: Drug absorption in buccal cavity in human at pH 7.50 after 5 mins by UV spectrometry. The format is ADME, organism-based. Conditions: in vivo, other, pH 7.5, 5 min. The method, boiled down:
as §2

For data set [8], the species on record is Homo sapiens. The experiment in a line: Drug absorption in buccal cavity in human at pH 9.3 after 5 mins by UV spectrometry. The format is ADME, organism-based. The note with it: in vivo, other, pH 9.3, 5 min. The method, boiled down:
as §2

Data set [9] is described as follows: Therapeutic index, ratio of LD50 for toxicity to ED50 for antiarrhythmic activity in ip dosed Swiss-Webster albino mouse. It is filed as organism-based, Heart. Conditions: in vivo, read-out: Ratio LD50/ED50.
Data set [10] relates to Homo sapiens. The data set can be described thus: Toxicity in human assessed as numbness at 5 x 10' -5 M administered topically to buccal cavity measured up to 15 to 20 mins. Conditions: in vivo, topical_or_ocular, 50 µM. It is filed as organism-based.
Data set [11] deals with Mus musculus. The experiment in a line: Toxicity in ip dosed Swiss-Webster albino mouse. The format is organism-based. Conditions: in vivo.
The subject of data set [12] is Heart. The data set can be described thus: Antiarrhythmic activity in Hartley guinea pig atria assessed as change in spontaneous rate at 32.5 uM/l after 5 mins. The format is functional, Cavia porcellus. The method, boiled down:
as §1

For data set [13], the system named is Heart. The experiment in a line: Antiarrhythmic activity in Hartley guinea pig atria assessed as change in spontaneous rate at 65.0 uM/l after 5 mins. It is filed as functional, Cavia porcellus. The method, boiled down: as §1
Data set [14] has as its system Heart. The data set can be described thus: Antiarrhythmic activity in Hartley guinea pig atria assessed as change in maximum driving rate at 36.6 uM/l after 5 mins. The format is functional, Cavia porcellus. The method, boiled down: as §1
The subject of data set [15] is Heart. The experiment in a line: Antiarrhythmic activity in Hartley guinea pig atria assessed as change in maximum driving rate at 73.2 uM/l after 5 mins. The format is functional, Cavia porcellus. The method, boiled down: as §1
Data set [16] deals with Heart. The data set can be described thus: Antiarrhythmic activity in Hartley guinea pig atria assessed as change in spontaneous rate at 36.6 uM/l after 5 mins. It is filed as functional, Cavia porcellus. The method, boiled down:
as §1

Data set [17] concerns Heart. The data set can be described thus: Antiarrhythmic activity in Hartley guinea pig atria assessed as change in spontaneous rate at 73.2 uM/l after 5 mins. The format is functional, Cavia porcellus. The method, boiled down:
as §1

Data set [18] relates to Heart. The experiment in a line: Antiarrhythmic activity in Hartley guinea pig atria assessed as change in spontaneous rate at 30.8 uM/l after 5 mins. The format is functional, Cavia porcellus. The method, boiled down:
as §1

In data set [19] the test system is Heart. The experiment in a line: Antiarrhythmic activity in Hartley guinea pig atria assessed as change in maximum driving rate at 15.4 uM/l after 5 mins. The format is functional, Cavia porcellus. The method, boiled down:
as §1

The subject of data set [20] is Heart. The data set can be described thus: Antiarrhythmic activity in Hartley guinea pig atria assessed as change in spontaneous rate at 15.4 uM/l after 5 mins. The format is functional, Cavia porcellus. The method, boiled down:
as §1

Data set [21] has as its system Heart. The experiment in a line: Antiarrhythmic activity in Hartley guinea pig atria assessed as change in maximum driving rate at 61.6 uM/l after 5 mins. It is filed as functional, Cavia porcellus. The method, boiled down: as §1
Data set [22] has as its system Heart. The data set can be described thus: Antiarrhythmic activity in Hartley guinea pig atria assessed as change in spontaneous rate at 61.6 uM/l after 5 mins. It is filed as functional, Cavia porcellus. The method, boiled down: as §1
The test system of data set [23] is Heart. The data set can be described thus: Antiarrhythmic activity in Hartley guinea pig atria assessed as change in maximum driving rate at 30.8 uM/l after 5 mins. It is filed as functional, Cavia porcellus. The method, boiled down:
as §1

As to `CN1CC[C@H]2CCC[C@@H](OC(=O)c3ccc(Cl)cc3)[C@H]2C1` (mixture of isomers), the Activity is -53.3% in the data set on Heart [1]; -32.2% in the data set with Heart [4]; “Dose-dependent effect” in the data set on Heart [6]; “Toxic” in the data set with Homo sapiens [10]; -48.6% in the data set on Heart [12]; -52.3% in the data set on Heart [13]. Also, in the data set on Mus musculus [2], the ED50 – broadly, the dose that gives a 50% effect, or the effect in half of the subjects – was determined as 257 µmol/kg. Further, the pKa (usually the negative logarithm of the acid dissociation constant) in data set [3] worked out at 8.9. For the same molecule, the Drug absorption is given as 13.7% in the data set listed under Homo sapiens [5], 43.7% in the data set listed under Homo sapiens [7] and 86.5% in the data set filed under Homo sapiens [8]. Besides, in [9], the selectivity ratio came out at 4.7. Further, the LD50 in the data set with Mus musculus [11] was 1200.

On to `CN1CC[C@H]2CCC[C@@H](OC(=O)c3ccccc3)[C@H]2C1` (relative stereo), for which the ED50 in the data set on Mus musculus [2] is 245 µmol/kg. The pKa in data set [3] was 9.05. Besides, the Activity with Heart [14] was -24.5%; in the data set on Heart [6], “Dose-dependent effect”; with Heart [15], -55.5%; with Heart [16], -23%; with Homo sapiens [10], “Toxic”; in the data set with Heart [17], -57.8%. The figures for the Drug absorption in the data set filed under Homo sapiens [5], in the data set listed under Homo sapiens [7] and in the data set listed under Homo sapiens [8] were 29.7%, 46% and 81.8%, respectively. The selectivity ratio in data set [9] came out at 3.7. Besides, the LD50 in the data set on Mus musculus [11] was 900.

`C=C[C@H]1CN2CC[C@H]1C[C@@H]2[C@@H](O)c1ccnc2ccc(OC)cc12` [QUINIDINE]: the Activity in the data set with Heart [18] was -28.6%; with Heart [19], -13.3%; with Heart [20] it was -18.8%; in the data set with Heart [21], -36.3%; with Heart [22] it was -36.1%; with Heart [6] it was “Dose-dependent effect”. In the data set with Heart [23], the Activity is recorded as -22.8%. Moreover, the ED50 with Mus musculus [2] came out at 160 µmol/kg.

With `CN1CC[C@H]2CCC[C@@H](OC(=O)c3ccc(Cl)cc3)[C@@H]2C1` (mixture of isomers), the Activity with Heart [1] was -55.8%; with Homo sapiens [10] it was “Toxic”; with Heart [13] it was -60.5%. Also, the ED50 with Mus musculus [2] was found to be 146 µmol/kg. In data set [3], this molecule gave a pKa of 8.75. Further, the Drug absorption in the data set filed under Homo sapiens [5] worked out at 17.4%; in the data set listed under Homo sapiens [7], 42.7%; in the data set filed under Homo sapiens [8], 84.7%. In data set [9], the selectivity ratio was 5.2. This molecule returned an LD50 in the data set on Mus musculus [11] of 757.
